Reference: ChEMBL document CHEMBL1137139, “Synthesis of potent taxoids for tumor-specific delivery using monoclonal antibodies” (Bioorg Med Chem Lett, 2004)

Experiments:
Format in all cases: functional, cell-based
A-431 = assay: Cytotoxic effect on A431 cell proliferation after 72 hr; details: Homo sapiens, A-431, 72 h
Summary of the method: (§1)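 Human cancer cell lines were exposed to the compound continuously for 72 h, and growth inhibition was measured. IC50 was taken as the concentration that inhibits 50% of cell-line growth.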

A549 [1] = assay: Compound was tested for its cytotoxicity by inhibiting the growth of A-549 cell line after 72 h; details: Homo sapiens, A549, 72 h
MCF7 = assay: Compound was tested for its cytotoxicity by inhibiting the growth of MCF-7 cell line after 72 h; details: Homo sapiens, MCF7, 72 h
A549 [2] = assay: Concentration of compound that Compound was tested for its cytotoxicity by inhibiting the growth of A-549 cell line after 72 h; details: Homo sapiens, A549, 72 h; summary of the method: as §1
A549 [3] = assay: Concentration of compound that inhibits 50% of growth of Compound was tested for its cytotoxicity by inhibiting the growth of; details: Homo sapiens

SMILES | IC50 (A-431) [nM] | IC50 (A549 [1]) [nM] | IC50 (MCF7) [nM] | IC50 (A549 [2]) [nM] | IC50 (A549 [3]) [nM]
CSSCCC(=O)O[C@@H](C(=O)O[C@H]1C[C@@]2(O)[C@@H](OC(=O)c3ccccc3)[C@@H]3[C@]4(OC(C)=O)CO[C@@H]4C[C@H](O)[C@@]3(C)C(=O)[C@H](OC(C)=O)C(=C1C)C2(C)C)[C@H](C=C(C)C)NC(=O)OC(C)(C)C | > 3 | 0.9 | – | – | –
CSSCCC(=O)O[C@H]1C(=O)[C@@]2(C)[C@H]([C@H](OC(=O)c3cccc(Cl)c3)[C@]3(O)C[C@H](OC(=O)[C@H](O)[C@H](C=C(C)C)NC(=O)OC(C)(C)C)C(C)=C1C3(C)C)[C@]1(OC(C)=O)CO[C@@H]1C[C@@H]2O | – | – | 0.08 | 0.29 | –
CC(=O)O[C@H]1C(=O)[C@@]2(C)[C@H]([C@H](OC(=O)c3cccc(N(C)C)c3)[C@]3(O)C[C@H](OC(=O)[C@H](O)[C@H](C=C(C)C)NC(=O)OC(C)(C)C)C(C)=C1C3(C)C)[C@]1(OC(C)=O)CO[C@@H]1C[C@@H]2O | – | 1 | 1 | – | –
CSSCCC(=O)O[C@H]1C(=O)[C@@]2(C)[C@H]([C@H](OC(=O)c3cccc(N(C)C)c3)[C@]3(O)C[C@H](OC(=O)[C@H](O)[C@H](C=C(C)C)NC(=O)OC(C)(C)C)C(C)=C1C3(C)C)[C@]1(OC(C)=O)CO[C@@H]1C[C@@H]2O | – | > 3 | 3 | – | –
CC(=O)O[C@H]1C(=O)[C@@]2(C)[C@H]([C@H](OC(=O)c3cc(F)cc(F)c3)[C@]3(O)C[C@H](OC(=O)[C@H](O)[C@H](C=C(C)C)NC(=O)OC(C)(C)C)C(C)=C1C3(C)C)[C@]1(OC(C)=O)CO[C@@H]1C[C@@H]2O | – | – | 0.04 | – | 0.1
COc1cccc(C(=O)O[C@H]2[C@@H]3[C@]4(OC(C)=O)CO[C@@H]4C[C@H](O)[C@@]3(C)C(=O)[C@H](OC(=O)CCSSC)C3=C(C)[C@@H](OC(=O)[C@H](O)[C@H](C=C(C)C)NC(=O)OC(C)(C)C)C[C@]2(O)C3(C)C)c1 | – | 0.1 | 0.038 | – | –
CC(=O)O[C@H]1C(=O)[C@@]2(C)[C@H]([C@H](OC(=O)c3cccc(Cl)c3)[C@]3(O)C[C@H](OC(=O)[C@H](O)[C@H](C=C(C)C)NC(=O)OC(C)(C)C)C(C)=C1C3(C)C)[C@]1(OC(C)=O)CO[C@@H]1C[C@@H]2O | – | 0.03 | 0.02 | – | –
COc1cccc(C(=O)O[C@H]2[C@@H]3[C@]4(OC(C)=O)CO[C@@H]4C[C@H](O)[C@@]3(C)C(=O)[C@H](OC(C)=O)C3=C(C)[C@@H](OC(=O)[C@H](O)[C@H](C=C(C)C)NC(=O)OC(C)(C)C)C[C@]2(O)C3(C)C)c1 | – | 0.04 | 0.02 | – | –
CSSCCC(=O)N[C@@H](CC(C)C)[C@@H](O)C(=O)O[C@H]1C[C@@]2(O)[C@@H](OC(=O)c3ccccc3)[C@@H]3[C@]4(OC(C)=O)CO[C@@H]4C[C@H](O)[C@@]3(C)C(=O)[C@H](OC(=O)N3CCOCC3)C(=C1C)C2(C)C | 2.8 | > 3 | – | – | –
CCC(=O)O[C@H]1C(=O)[C@@]2(C)[C@H]([C@H](OC(=O)c3ccccc3)[C@]3(O)C[C@H](OC(=O)[C@H](O)[C@H](CC(C)C)NC(=O)CCSSC)C(C)=C1C3(C)C)[C@]1(OC(C)=O)CO[C@@H]1C[C@@H]2O | > 3 | > 3 | – | – | –
CSSCCC(=O)O[C@H]1C(=O)[C@@]2(C)[C@H]([C@H](OC(=O)c3cc(F)cc(F)c3)[C@]3(O)C[C@H](OC(=O)[C@H](O)[C@H](C=C(C)C)NC(=O)OC(C)(C)C)C(C)=C1C3(C)C)[C@]1(OC(C)=O)CO[C@@H]1C[C@@H]2O | – | 0.36 | 0.15 | – | –
COc1ccc(OC)c(C(=O)O[C@H]2[C@@H]3[C@]4(OC(C)=O)CO[C@@H]4C[C@H](O)[C@@]3(C)C(=O)[C@H](OC(C)=O)C3=C(C)[C@@H](OC(=O)[C@H](O)[C@H](C=C(C)C)NC(=O)OC(C)(C)C)C[C@]2(O)C3(C)C)c1 | – | 0.03 | 0.03 | – | –
COc1ccc(OC)c(C(=O)O[C@H]2[C@@H]3[C@]4(OC(C)=O)CO[C@@H]4C[C@H](O)[C@@]3(C)C(=O)[C@H](OC(=O)CCSSC)C3=C(C)[C@@H](OC(=O)[C@H](O)[C@H](C=C(C)C)NC(=O)OC(C)(C)C)C[C@]2(O)C3(C)C)c1 | – | 0.08 | 0.04 | – | –
CSSCCC(=O)O[C@H]1C[C@H]2OC[C@@]2(OC(C)=O)[C@H]2[C@H](OC(=O)c3ccccc3)[C@]3(O)C[C@H](OC(=O)[C@H](O)[C@H](C=C(C)C)NC(=O)OC(C)(C)C)C(C)=C([C@@H](O)C(=O)[C@]12C)C3(C)C | 0.3 | 0.2 | – | – | –
CSSc1cccc(C(=O)O[C@H]2[C@@H]3[C@]4(OC(C)=O)CO[C@@H]4C[C@H](O)[C@@]3(C)C(=O)[C@H](OC(C)=O)C3=C(C)[C@@H](OC(=O)[C@H](O)[C@H](C=C(C)C)NC(=O)OC(C)(C)C)C[C@]2(O)C3(C)C)c1 | > 3 | > 3 | – | – | –
